Yeast lifespan up – yeast lifespan extension; S. cerevisiae growth with nicotinamide, OD615; deaD strain in restrictive glucose medium; inhibition of the nicotinamide effect, % at 10 µM; 0.68% of 130,000 active;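 active means inhibition above a set limit, placed 3 SD over the median of all compounds, cut at about 26% in these data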;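 further: 0% = nicotinamide-treated wells and 100% = cells grown without nicotinamide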
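assay system = DeaD-strain S. cerevisiae | buffer or medium = restrictive glucose medium | reagent = 1.5 mM nicotinamide | compound = 10 µM single point, 0.25% DMSO | incubation = 48 h compound exposure at 30 °C, humidified | signal = OD615 measurement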
SDO1 yeast rescue – compounds rescuing growth of sdo1-depleted yeast, bone marrow failure model | 0.21% of 140,000 active | S. cerevisiae sdo1-depleted JHY4D growth rescue, OD600 30 h; active compounds read high; pdr5 snq2 efflux-pump mutant strain | z-score at 10 µM;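 active means z-score above 3 at both the 24 hr and the 30 hr optical density reads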;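 further: z-score against mean and SD of all compound wells on the same plate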
RAM network inh – yeast RAM network inhibition | S. cerevisiae dse1pr::URA3 reporter, 5-FOA growth OD615, 2 d; analog-sensitive cbk1-as2 kinase mutant strain | inhibition, % at 50 µM | 1.8% of 190,000 active | AID 868;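 active means inhibition above a set limit, 3 SD over mean compound inhibition, cut at about 8.4% in these data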;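 further: 0% = DMSO-only wells with no growth and 100% = 10 µM 1-NA-PP1 full growth; inhibition rescues growth on 5-FOA so higher OD means more RAM inhibition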
BB579 growth dn – yeast BB579 growth reduction in restrictive medium | S. cerevisiae BB579 growth, OD615, 48 h | inhibition, % at 10 µM | 0.51% of 140,000 active;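 active means inhibition above a set limit, 3 SD over the mean compound inhibition, cut at about 44% in these data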
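controls = amphotericin B 10 µg/mL, positive | assay system = DeaD yeast strain BB579 | schedule = 48 h compound exposure at 30 °C after 4 h preincubation | detection = OD615 turbidity measurement | medium = restrictive CSMM-D medium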
* hit, by the source's call. A selection: hits, their analogues and other compounds. The true share with any hit is near 2.7%.

How did CCn1c(SCc2cccc(C(F)(F)F)c2)nnc1-c1ccco1 do in these assays?
Yeast lifespan up: -5; SDO1 yeast rescue: -0.11; RAM network inh: 9.6*; BB579 growth dn: -12

Results for COc1ccc(C(=O)NC(=S)NNC(=O)c2cnccn2)cc1OC ?
Yeast lifespan up: -5; SDO1 yeast rescue: 0.25; RAM network inh: 3; BB579 growth dn: 90*

Results for CCc1nnc(N2C(=O)c3ccc(Oc4ccc([N+](=O)[O-])cc4)cc3C2=O)s1 ?
Yeast lifespan up: 52*; SDO1 yeast rescue: 0.19; RAM network inh: 1; BB579 growth dn: -33

How did CCCCn1c(-c2nonc2N)nc2ccccc21 do in these assays?
Yeast lifespan up: -7; SDO1 yeast rescue: -1.5; BB579 growth dn: 7

What do the screens show for `COc1ccc(NC(=O)COC(=O)c2ccc(O)cc2)c([N+](=O)[O-])c1`?
RAM network inh: 5

What do the screens show for `CC(C)=C1C2C=CC1C(C(=O)Nc1cc(C)ccc1C)C2C(=O)O` (stereo not given)?
Yeast lifespan up: 2; SDO1 yeast rescue: -0.24; RAM network inh: 1; BB579 growth dn: -29

How did Cc1ccc(C(=O)NCCSC2CCCCC2)cc1S(=O)(=O)Nc1ccccc1 do in these assays?
Yeast lifespan up: -9; SDO1 yeast rescue: -0.24; RAM network inh: 11*; BB579 growth dn: -51

Results for O=C(COC(=O)/C=C/c1ccc(Cl)cc1)Nc1ccccc1-c1ccccc1 ?
Yeast lifespan up: 9; SDO1 yeast rescue: 0.32; RAM network inh: 8.7*; BB579 growth dn: -44

Results for COc1ccc(C(=O)c2nccc3ccccc23)cc1 ?
RAM network inh: -1

What do the screens show for `Cc1nc2c(C#N)cnn2c2c1CCN2CC1CCCO1` (stereo not given)?
RAM network inh: 1

Results for O=C(N/C(=C\c1ccc(Cl)cc1)C(=O)N1CCOCC1)c1ccc([N+](=O)[O-])cc1 ?
RAM network inh: -1

How did C=CS(=O)(=O)c1ccc(Oc2ccc(S(=O)(=O)C=C)cc2)cc1 do in these assays?
Yeast lifespan up: 61*; SDO1 yeast rescue: 0.79; RAM network inh: 1; BB579 growth dn: -46

What do the screens show for `CCN(CC)S(=O)(=O)c1ccc2oc(SCc3ccc(F)cc3)nc2c1`?
Yeast lifespan up: 0; SDO1 yeast rescue: 0.55; RAM network inh: 10.0*; BB579 growth dn: -56

What do the screens show for `CCCCCCCN1N=C(C)C(C(=O)c2ccccc2)C1=O` (stereo not given)?
Yeast lifespan up: -27; SDO1 yeast rescue: 0.68; RAM network inh: -2; BB579 growth dn: 26

What do the screens show for `CCCCN(CCCC)C(=O)C[n+]1cccc(/C=N/O)c1`?
RAM network inh: 6

Results for O=C(COC(=O)Cc1ccc(Cl)cc1)Nc1ccccc1-c1ccccc1 ?
Yeast lifespan up: -4; SDO1 yeast rescue: -1.2; RAM network inh: 8; BB579 growth dn: -18

How did FCCCOc1ccc(-c2nccc(-c3ccc(Cl)cc3)n2)cc1 do in these assays?
Yeast lifespan up: -3; SDO1 yeast rescue: 0.86; RAM network inh: 8.8*; BB579 growth dn: -47

How did O=C(OCc1ccccc1)/C(=C/c1ccc(Cl)cc1)NC(=O)c1ccccc1Cl do in these assays?
Yeast lifespan up: -1; SDO1 yeast rescue: -1.5; RAM network inh: 9.2*; BB579 growth dn: -56

Results for COC(=O)c1sc2ccccc2c1-n1cccc1C(=O)C(=O)Nc1ccc(C)cc1 ?
Yeast lifespan up: 38*; SDO1 yeast rescue: -1.8; RAM network inh: 6; BB579 growth dn: -54

How did CCCc1cc(C(=O)NC2CCCCC2)no1 do in these assays?
Yeast lifespan up: 0; SDO1 yeast rescue: 0.28; RAM network inh: 0; BB579 growth dn: 43*

What do the screens show for `O=C(COC(=O)Cc1c(Cl)cccc1Cl)Nc1ccccc1-c1ccccc1`?
Yeast lifespan up: 2; SDO1 yeast rescue: -0.67; RAM network inh: 10*; BB579 growth dn: -61

How did COc1ccc(CCN(Cc2nc(-c3ccccc3)no2)Cc2nc(-c3ccccc3)no2)cc1OC do in these assays?
Yeast lifespan up: 8; SDO1 yeast rescue: -0.19; RAM network inh: 9.0*; BB579 growth dn: -45

How did CCOC(=O)c1ccccc1Cc1nc2ccccc2c(=O)[nH]1 do in these assays?
Yeast lifespan up: 0; SDO1 yeast rescue: 0.27; RAM network inh: 6; BB579 growth dn: 0

How did Cc1ccc(N2C(=O)CS/C2=C(\C(Cl)=C(Cl)Cl)[N+](=O)[O-])cc1 do in these assays?
Yeast lifespan up: -9; SDO1 yeast rescue: -0.54; RAM network inh: 1; BB579 growth dn: -9

Bioassay records (PubChem BioAssay)
